Calls of active or inactive are those of the source. The calls are words filed in the database; no cut-off is given here.
Experiments:
[1] = target: T1, Glycogen synthase kinase-3 beta (Homo sapiens, UniProt P49841); assay: Inhibition of recombinant human GSK3beta using prephosphorylated peptide as substrate measured after 30 mins by Kinase-glo luminescence assay
Target sequence in this assay (P49841 whole entry): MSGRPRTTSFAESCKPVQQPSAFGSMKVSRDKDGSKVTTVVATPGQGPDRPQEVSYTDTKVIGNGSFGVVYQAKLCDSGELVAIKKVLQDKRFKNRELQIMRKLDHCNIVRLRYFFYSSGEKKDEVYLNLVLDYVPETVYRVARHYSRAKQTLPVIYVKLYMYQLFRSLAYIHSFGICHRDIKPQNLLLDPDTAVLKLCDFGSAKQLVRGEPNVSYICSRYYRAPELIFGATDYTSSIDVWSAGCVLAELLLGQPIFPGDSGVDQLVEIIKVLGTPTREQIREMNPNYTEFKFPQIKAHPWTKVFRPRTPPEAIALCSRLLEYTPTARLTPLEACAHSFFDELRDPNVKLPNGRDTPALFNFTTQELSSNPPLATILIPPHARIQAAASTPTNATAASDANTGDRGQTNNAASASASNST

[2] = target: T1, Glycogen synthase kinase-3 beta; assay: Time-dependent irreversible inhibition of recombinant human GSK3beta at 0.05 to 0.2 uM using prephosphorylated peptide as substrate by Kinase-glo luminescence assay
In short: (§1)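 Inhibitor pre-incubated with GSK-3β for varying lengths of time before the kinase reaction. Inhibition is expressed as percentage inhibition at each pre-incubation time.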
Target sequence in this assay (P49841 whole entry, looked up): as the sequence (P49841 whole entry) above

[3] = target: T1, Glycogen synthase kinase-3 beta; assay: Time-dependent irreversible inhibition of recombinant human GSK3beta at 0.05 to 0.1 uM using prephosphorylated peptide as substrate by Kinase-glo luminescence assay; in short: as §1
Target sequence in this assay (P49841 whole entry, looked up): as the sequence (P49841 whole entry) above

IC50 [1] | TDI [2] | TDI [3] | Compound
4050 nM |  |  | C=CC(=O)c1ccc2nc(NC(=O)NCc3ccc(OC)cc3)sc2c1
2470 nM |  |  | C#CC(=O)c1ccc2nc(NC(=O)NCc3ccc(OC)cc3)[nH]c2c1
1820 nM |  |  | C=CC(=O)c1ccc2nc(NC(=O)NCc3ccc(OC)cc3)[nH]c2c1
110 nM |  |  | COc1ccc(CNC(=O)Nc2nc3ccc(C#N)cc3s2)cc1
> 10000 nM |  |  | C=CC(=O)Nc1ccc2nc(NC(=O)NCc3ccc(OC)cc3)sc2c1
260 nM |  |  | COc1ccc(CNC(=O)Nc2nc3ccc(C(C)=O)cc3[nH]2)cc1
> 10000 nM |  |  | C=CC(=O)Nc1ccc2nc(NC(=O)NCc3ccc(OC)cc3)[nH]c2c1
130 nM | Active |  | COc1ccc(CNC(=O)Nc2nc3ccc(C(=O)CBr)cc3[nH]2)cc1
4210 nM |  |  | C#CC(=O)c1ccc2nc(NC(=O)NCc3ccc(OC)cc3)sc2c1
770 nM |  |  | COc1ccc(CNC(=O)Nc2nc3ccc(C(=O)CBr)cc3s2)cc1
86 nM |  | Active | COc1ccc(CNC(=O)Nc2nc3ccc(C#N)cc3[nH]2)cc1
2260 nM |  |  | COc1ccc(CNC(=O)Nc2nc3ccc(C(C)=O)cc3s2)cc1

From ChEMBL document CHEMBL4390704, “1-Aryl-3-(4-methoxybenzyl)ureas as potentially irreversible glycogen synthase kinase 3 inhibitors: Synthesis and biological evaluation” (Bioorg Med Chem Lett, 2019)
